Compounds with a hit are over-represented: about 2.2% of the library has one in this group of screens.
Neddylation inh – inhibitors of cullin neddylation, primary screen, biochemical, TR-FRET, uHTS, NAE and Ubc12; NEDD8-conjugating enzyme Ubc12 (Homo sapiens) + NEDD8-activating enzyme E1 regulatory …; inhibition, % at 25 µM; 360,000 tested, 0.58% active; AID 651699, 2012; in the data active = inhibition above about 36%
Target sequence (P61081 whole entry, looked up): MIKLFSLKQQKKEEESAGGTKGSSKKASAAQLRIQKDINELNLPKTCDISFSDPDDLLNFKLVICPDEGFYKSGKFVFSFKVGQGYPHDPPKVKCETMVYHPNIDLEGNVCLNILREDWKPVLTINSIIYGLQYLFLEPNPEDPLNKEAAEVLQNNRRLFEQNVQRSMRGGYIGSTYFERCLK
Target sequence (Q13564 whole entry, looked up): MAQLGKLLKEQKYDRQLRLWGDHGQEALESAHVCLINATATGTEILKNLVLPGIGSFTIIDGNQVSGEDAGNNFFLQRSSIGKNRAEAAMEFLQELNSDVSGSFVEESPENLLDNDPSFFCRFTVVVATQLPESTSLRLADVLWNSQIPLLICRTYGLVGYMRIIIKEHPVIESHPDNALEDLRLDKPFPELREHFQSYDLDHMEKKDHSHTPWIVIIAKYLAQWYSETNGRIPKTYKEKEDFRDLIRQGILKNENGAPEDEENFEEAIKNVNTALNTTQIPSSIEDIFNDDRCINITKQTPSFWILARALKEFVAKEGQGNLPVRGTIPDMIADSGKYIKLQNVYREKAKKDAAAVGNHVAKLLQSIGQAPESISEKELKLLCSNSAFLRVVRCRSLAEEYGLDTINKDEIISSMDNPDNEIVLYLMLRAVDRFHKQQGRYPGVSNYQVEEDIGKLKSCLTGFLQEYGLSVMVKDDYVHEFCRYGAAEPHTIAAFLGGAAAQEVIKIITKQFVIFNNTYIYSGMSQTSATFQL
HKDC1 inh – HKDC1 hexokinase inhibitors, primary screen, biochemical, fluorescence, uHTS; 340,000 tested, 0.16% active; Q2TB90; recombinant HKDC1, G6PDH/diaphorase resazurin coupled fluorescence; inhibition, % at 20 µM;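 active = inhibition above about 35% when tested at 20 µM, limit read from the data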;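 also: plate controls were DMSO wells with enzyme for no effect and DMSO wells lacking enzyme for full effect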
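Test system: HK5 enzyme. Quantity: 5 µg/mL HK5 final. Reagent: glucose and ATP substrates. Schedule: 90 min reaction incubation at room temperature, dark. Technique: resazurin-to-resorufin fluorescence via G6PDH and diaphorase coupling, 525/613 nm. Control set: DMSO wells with and without enzyme mix.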
PfGluPho inh – PfG6PD enzyme inhibitors, primary screen, biochemical, fluorescence intensity, uHTS | PfGluPho enzyme, NADPH resazurin-diaphorase fluorescence | inhibition, % at 20 µM | 350,000 tested, 0.78% active | AID 504690, 2011;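 active = inhibition reaching at least a set limit at 20 µM in the primary screen, cut at about 59% in these data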;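 also: 0% = DMSO wells with substrate and 100% = DMSO wells lacking glucose-6-phosphate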
PfM18AAP inh-1 – PfM18AAP inhibitors, malaria aminopeptidase, primary screen, biochemical, QFRET, recombinant enzyme | H-Glu-NHMec fluorogenic cleavage | M18 aspartyl aminopeptidase (Plasmodium falciparum 3D7) | 290,000 tested, 1.2% active | inhibition, % at 7.35 µM | AID 1822, 2009;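 active = inhibition above the campaign mean inhibition over all tested compounds plus 3 SD, cut at about 28% in these data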;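 also: 0% = plate median of test compound wells and 100% = 2 mM ZnCl2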
PfM18AAP inh-2 – PfM18AAP inhibitors, malaria aminopeptidase, confirmation, biochemical, QFRET, recombinant enzyme, triplicate | shares compounds with PfM18AAP inh-1 | H-Glu-NHMec fluorogenic cleavage | inhibition, % at 7.35 µM | 2,400 tested, 28% active;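 active = mean inhibition over replicate wells above the hit cutoff set for the earlier primary screen, cut at about 29% in these data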;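 also: 0% = median of test compound wells and 100% = 2 mM ZnCl2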
CTSL1 counter – cathepsin L1 inhibitors, retest, confirmation, counter-screen for PFM18AAP inhibitor project, biochemical, QFRET, triplicate. shares compounds with PfM18AAP inh-1. purified cathepsin L1, Z-Leu-Arg-MCA fluorescence. inhibition, % at 5.96 µM. 2,400 tested, under 10 active. AID 2178, 2009;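 active = average inhibition across replicates above the hit cutoff set in the earlier primary screen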;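 also: 0% = median of test compound wells and 100% = Z-Phe-Ala-diazomethylketone 1 µM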
Active calls of the source: *.

Cc1cc(C)cc(N=Cc2c(O)c3ccccc3oc2=O)c1 was read as HKDC1 inh -1, PfGluPho inh 1 and PfM18AAP inh-1 2.
For COC(=O)CCC(=O)Nc1sc(C)c(C)c1C(N)=O the results were Neddylation inh 11, HKDC1 inh -13, PfGluPho inh 52, PfM18AAP inh-1 43*, PfM18AAP inh-2 18 and CTSL1 counter 3.
For Cc1cc(C)nc(SCC(=O)Nn2cnnc2)n1 the results were Neddylation inh 3, HKDC1 inh 0, PfGluPho inh -8, PfM18AAP inh-1 53*, PfM18AAP inh-2 41* and CTSL1 counter -5.
Screening O=[N+]([O-])c1ccc(N/N=C/c2cccc(O)c2O)c(S(=O)(=O)N2CCOCC2)c1 returned Neddylation inh -18, HKDC1 inh 3, PfGluPho inh -12, PfM18AAP inh-1 42*, PfM18AAP inh-2 38* and CTSL1 counter 0.
Cn1cnc([N+](=O)[O-])c1Sc1ncnc2nc[nH]c12 was read as Neddylation inh -14, HKDC1 inh -2, PfGluPho inh 9 and PfM18AAP inh-1 6.
Screening CC(=O)c1ccc(NC(=O)c2sc3nc(N4CCOCC4)c4c(c3c2N)CCCC4)cc1 returned Neddylation inh -54, HKDC1 inh 5, PfGluPho inh 41, PfM18AAP inh-1 43*, PfM18AAP inh-2 4 and CTSL1 counter 4.
O=C(O)c1ccc(N=Cc2c(O)ccc3oc4c(c23)CCCC4)cc1 was read as Neddylation inh 16, HKDC1 inh 10, PfGluPho inh -10 and PfM18AAP inh-1 3.
`COc1cc(/C=C2/C(=O)N(c3ccc(Br)cc3)N=C2C)cc(OC)c1OC` gave Neddylation inh 0, HKDC1 inh 8, PfGluPho inh -2 and PfM18AAP inh-1 10.
Screening CC(=O)c1sc2nsc(SCCN3CCCC3)c2c1N returned Neddylation inh 0, HKDC1 inh 4, PfGluPho inh 39, PfM18AAP inh-1 32*, PfM18AAP inh-2 -39 and CTSL1 counter 0.
Screening CCOc1ccc(-n2c(N)c(C(=O)NCc3cccnc3)sc2=S)cc1 returned Neddylation inh -46, HKDC1 inh -4, PfGluPho inh 53 and PfM18AAP inh-1 4.
O=C(CSc1nccc(-c2cccs2)n1)Nc1cccc(Cl)c1Cl was read as Neddylation inh -3, HKDC1 inh 0, PfGluPho inh 8 and PfM18AAP inh-1 -7.
Screening CCCNC(=O)C(Cc1cccc(C#N)c1)NC(=O)c1cccc([N+](=O)[O-])c1 (stereo unspecified) returned Neddylation inh -55, HKDC1 inh -4 and PfGluPho inh -5.
`N#Cc1c(-c2cccnc2)c2c([nH]c1=S)CCCC2` gave Neddylation inh -6, HKDC1 inh 6, PfGluPho inh 58, PfM18AAP inh-1 33*, PfM18AAP inh-2 51* and CTSL1 counter -7.
O=C(CCN=C1NS(=O)(=O)c2ccccc21)Nc1ccc(F)cc1Cl was read as Neddylation inh 11, HKDC1 inh 1 and PfGluPho inh -1.
Screening Cc1cc(C)nc(N/N=C/C2=C(N3CCOCC3)C(=C/c3ccccc3)/CC2)n1 returned Neddylation inh 25, HKDC1 inh -7, PfGluPho inh 14, PfM18AAP inh-1 36*, PfM18AAP inh-2 -43 and CTSL1 counter 7.
For O=C(C(=O)N1CCN(c2ccccc2)CC1)c1ccncc1 the results were Neddylation inh -13.
COc1cccc(-c2ncc3ccccc3c2COC(=O)c2cccc(Br)c2)c1 was read as Neddylation inh -30, HKDC1 inh 8 and PfGluPho inh 0.
N#Cc1c(-c2ccc(F)cc2)cc(-c2ccccc2)nc1SCC(=O)NCC(=O)O was read as Neddylation inh -26, HKDC1 inh 21, PfGluPho inh 23, PfM18AAP inh-1 51*, PfM18AAP inh-2 6 and CTSL1 counter 6.
O=C(NC(=S)Nn1cnnc1)c1ccccc1 was read as Neddylation inh -38, HKDC1 inh -1 and PfGluPho inh 15.
For COc1ccc(Cl)cc1NC(=O)Nn1cnnc1 the results were Neddylation inh 6, HKDC1 inh -2, PfGluPho inh -8, PfM18AAP inh-1 81*, PfM18AAP inh-2 74* and CTSL1 counter 2.
Screening Cc1ccc(NS(=O)(=O)c2ccc3[nH]c(=O)sc3c2)cc1 returned Neddylation inh 11, HKDC1 inh 14, PfGluPho inh -50 and PfM18AAP inh-1 -9.
O=C1c2ccccc2CC1Sc1nnc(-c2ccncc2)o1 (stereo unspecified) was read as Neddylation inh 2, HKDC1 inh -4, PfGluPho inh -11, PfM18AAP inh-1 46*, PfM18AAP inh-2 -57 and CTSL1 counter -4.
CCOCCCn1c(=O)c2ccccc2n2c(=S)[nH]nc12 was read as Neddylation inh -4, HKDC1 inh 1, PfGluPho inh 25, PfM18AAP inh-1 46*, PfM18AAP inh-2 22 and CTSL1 counter -3.
Screening CCN1CCN(S(=O)(=O)c2ccc(Cl)c(C(=O)N(C)Cc3ccco3)c2)CC1 returned Neddylation inh 2, HKDC1 inh -3 and PfGluPho inh 2.
`Cc1cccc(C(=O)NNC(=O)c2ccco2)c1O` gave Neddylation inh 2, HKDC1 inh -2, PfGluPho inh -12, PfM18AAP inh-1 32*, PfM18AAP inh-2 10 and CTSL1 counter -1.
Screening O=C1CSC(=S)N1/N=C/c1ccc2c(c1)OCCO2 returned Neddylation inh -1, HKDC1 inh 2, PfGluPho inh -6, PfM18AAP inh-1 34*, PfM18AAP inh-2 -9 and CTSL1 counter 0.
`O=C1C=C(NNC(=O)c2cccnc2)CC(c2ccco2)C1` (stereo unspecified) gave Neddylation inh -2, HKDC1 inh -5, PfGluPho inh -2, PfM18AAP inh-1 35*, PfM18AAP inh-2 -29 and CTSL1 counter 9.
Screening Cc1nc(NC(=O)COC(=O)C2CC3CCCC(C2)C3=O)c(Cl)cc1Cl (stereo unspecified) returned Neddylation inh 7, HKDC1 inh -6 and PfGluPho inh 1.
Screening Oc1ccc(/C=N/Nc2ccc(Cl)nn2)cc1O returned Neddylation inh -23, HKDC1 inh 7, PfGluPho inh -5, PfM18AAP inh-1 47*, PfM18AAP inh-2 18 and CTSL1 counter 4.
C=CCNC(=S)NNC(=O)c1cc(O)ccc1O was read as Neddylation inh 20, HKDC1 inh -10, PfGluPho inh -15, PfM18AAP inh-1 39*, PfM18AAP inh-2 29* and CTSL1 counter -8.
For COc1cccc(CN(C)C(=O)/C=C/c2ccc(S(=O)(=O)N3CCCCCC3)cc2)c1 the results were Neddylation inh -15, HKDC1 inh 4, PfGluPho inh 17 and PfM18AAP inh-1 -2.
Screening COc1ccc(-c2cc(C(F)(F)F)n3ncc(C(=O)NCc4ccco4)c3n2)cc1 returned HKDC1 inh 0, PfGluPho inh 7 and PfM18AAP inh-1 10.
